Assay [1] concerns HeLa. Briefly: Cytotoxicity against human HeLa cells assessed as growth inhibition at 10 uM after 72 hrs by SRB assay relative to control. The settings on record: read-out: GI. It is filed as functional. The method in brief:
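SRB single-dose screen at 10 μM on 293T, A549, Hela and MCF-7 cells. Results reported as percent inhibitory ratio (mean ± SD).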

In a further assay the test system is HEK-293T. Briefly: Cytotoxicity against human 293T cells after 72 hrs by SRB assay. It is filed as cell-based. The method in brief:
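SRB assay on 293T, A549, Hela and MCF-7 cells, with cisplatin as reference control. IC50 calculated for each compound from triplicate assays.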

In assay [2] the test system is HeLa. Description: Induction of apoptosis in human HeLa cells assessed as irregular nucleus at 7.5 uM after 48 hrs by Hoechst 33342 staining based fluorescence microscopic method. It is filed as functional, cell-based. The method in brief: (§1)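 Hela cells seeded at 10^6 per well on cover slips and incubated 16 h. Then exposed 48 h at 2.5, 5.0 or 7.5 μM, DMSO negative control. Cells fixed in 4% paraformaldehyde for 15 min, washed in PBS, stained with Hoechst 33342 for 10 min. Nuclear morphology viewed by fluorescence microscopy, ex 350 nm / em 460 nm.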

Assay [3] has as its system HeLa. Description: Induction of apoptosis in human HeLa cells assessed as nuclear condensation at 7.5 uM after 48 hrs by Hoechst 33342 staining based fluorescence microscopic method. It is filed as functional, cell-based. In a few lines:
as §1

Assay [4] concerns HeLa. Description: Induction of apoptosis in human HeLa cells assessed as apoptotic body formation at 7.5 uM after 48 hrs by Hoechst 33342 staining based fluorescence microscopic method. It is filed as functional, cell-based. In a few lines:
as §1

The test system of assay [5] is HeLa. Briefly: Induction of apoptosis in human HeLa cells assessed as gated cells at late apoptotic stage at 2.5 uM after 24 hrs by Annexin-V-FITC/propidium iodide staining based flow cytometry (reference value: 0.03%). It is filed as functional. The method in brief:
(§2)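 Hela cells seeded at 10^6 per well and stabilized 24 h at 37 °C, 5% CO2. Then treated 24 h at 2.5, 5.0 or 7.5 μM, DMSO negative control. Cells washed in cold PBS, resuspended at 1×10^6 cells/mL in cold binding buffer, stained with annexin V-FITC then PI for 15 min in dark, analysed by flow cytometry.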

The subject of assay [6] is HeLa. Description: Induction of apoptosis in human HeLa cells assessed as gated cells at viable stage at 2.5 uM after 24 hrs by Annexin-V-FITC/propidium iodide staining based flow cytometry (reference value: 99.88%). It is filed as functional. The method in brief:
as §2

Assay [7] relates to HeLa. Description: Induction of apoptosis in human HeLa cells assessed as total cells at necrotic stage at 2.5 uM after 24 hrs by Annexin-V-FITC/propidium iodide staining based flow cytometry (reference value: 0.05%). It is filed as functional. The method in brief: as §2
Assay [8] has as its system HeLa. Briefly: Induction of apoptosis in human HeLa cells assessed as gated cells at necrotic stage at 5 uM after 24 hrs by Annexin-V-FITC/propidium iodide staining based flow cytometry (reference value: 0.05%). It is filed as functional. The method in brief:
as §2

Assay [9] deals with HeLa. Description: Induction of apoptosis in human HeLa cells assessed as gated cells at late apoptotic stage at 5 uM after 24 hrs by Annexin-V-FITC/propidium iodide staining based flow cytometry (reference value: 0.03%). It is filed as functional. In a few lines: as §2
In assay [10] the test system is HeLa. Briefly: Induction of apoptosis in human HeLa cells assessed as total cells at early apoptotic stage at 5 uM after 24 hrs by Annexin-V-FITC/propidium iodide staining based flow cytometry (reference value: 0.04%). It is filed as functional. In a few lines:
as §2

The test system of assay [11] is HeLa. Description: Induction of apoptosis in human HeLa cells assessed as gated cells at early apoptotic stage at 7.5 uM after 24 hrs by Annexin-V-FITC/propidium iodide staining based flow cytometry (reference value: 0.04%). It is filed as functional. In a few lines: as §2
For assay [12], the system named is HeLa. Briefly: Induction of apoptosis in human HeLa cells assessed as total cells at late apoptotic stage at 7.5 uM after 24 hrs by Annexin-V-FITC/propidium iodide staining based flow cytometry (reference value: 0.03%). It is filed as functional. The method in brief:
as §2

In assay [13] the test system is HeLa. Description: Induction of apoptosis in human HeLa cells assessed as total cells at early apoptotic stage at 7.5 uM after 24 hrs by Annexin-V-FITC/propidium iodide staining based flow cytometry (reference value: 0.04%). It is filed as functional. In a few lines: as §2
The subject of assay [14] is HeLa. Briefly: Cell cycle arrest in human HeLa cells assessed as accumulation at S phase at 2.5 uM after 24 hrs by propidium iodide staining based flow cytometry (reference value: 18.92%). It is filed as functional.
Assay [15] has as its system HeLa. Briefly: Cell cycle arrest in human HeLa cells assessed as accumulation at S phase at 5 uM after 24 hrs by propidium iodide staining based flow cytometry (reference value: 18.92%). It is filed as functional.

The results in this text go back to ChEMBL document CHEMBL4049388, “Facile and efficient access to Androsten-17-(1',3',4')-pyrazoles and Androst-17β-(1',3',4')-pyrazoles via Vilsmeier reagents, and their antiproliferative activity evaluation in vitro” (Eur J Med Chem, 2017).

Activity calls are given as the source filed them. The calls are words filed in the database; no cut-off is given here.

Take `CCNCc1cn(-c2ccccc2)nc1C1=CC[C@H]2[C@@H]3CC=C4C[C@@H](O)CC[C@]4(C)[C@H]3CC[C@]12C`: in the assay with HeLa [1], the inhibition of growth at 10 µM came out at 92.8%. This compound gave a concentration for half-maximal inhibition (IC50) in the assay on HEK-293T of 870 nM. For the same compound, the result with HeLa [2], in the assay on HeLa [3] and in the assay on HeLa [4] was Active. Also, the Activity in the assay with HeLa [5] is 0.16%; with HeLa [6], 97.93%; in the assay with HeLa [7], 1.28%; with HeLa [8], 3.79%; in the assay on HeLa [9], 0.36%; in the assay on HeLa [10] it was 2.08%. Further, the Activity is 8.37% in the assay on HeLa [11]; 0.9% with HeLa [12]; 7.5% with HeLa [13]; 19.8% in the assay on HeLa [14]; 24.34% in the assay on HeLa [15].
